# Experimental data reported in ChEMBL document CHEMBL1123747, “N-methyl derivatives of the 5-HT2 agonist 1-(4-bromo-2,5-dimethoxyphenyl)-2-aminopropane” (J Med Chem, 1987).
# Activity calls are given as the source filed them. The rule behind the calls is not given here.
# Key:
# Rattus norvegicus [1] = organism: Rattus norvegicus; test: The number of responses made on the (R)(-)-DOB appropriate level, generation studies was calculated at dose 1.2 mg / kg; format: functional
# How it was run: (§1)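 Male Sprague-Dawley rats (n = 6) were trained on a two-lever operant task for sweetened-milk reward to discriminate 0.2 mg/kg (R)-(-)-DOB-HCl ip from 1.0 mL/kg 0.9% saline, with a VI 15-s schedule and 15-min sessions. Test doses were given ip 15 min before a 2.5-min extinction session, in random order, to groups of 3-6 rats. Read-out was % drug-lever responses; fewer than five total responses counted as disrupted.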
# Rattus norvegicus [2] = organism: Rattus norvegicus; test: The mean responses per minute during the 2.5 min extinction session in the stimulus-generation studies was calculated at dose 2.0 mg / kg; format: functional
# How it was run: (§2)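 Rats were trained on a two-lever drug-versus-saline discrimination (0.2 mg/kg ip training dose, VI 15-s, food reward). Challenge doses were given ip 15 min before a 2.5-min extinction test, in random order, to groups of 3–6 rats, with at least three training sessions between tests. Response rate is responses per minute over the extinction session.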
# [3] = target: T1, Serotonin 2 (5-HT2) receptor (Rattus norvegicus, UniProt P30994+P08909+P14842); test: Affinity towards [3H]- DOB -labeled 5-hydroxytryptamine 2 receptor sites in rat cortical homogenates
# Rattus norvegicus [4] = organism: Rattus norvegicus; test: The mean responses per minute during the 2.5 min extinction session in the stimulus-generation studies was calculated at dose 0.7 mg / kg; format: functional; how it was run: as §2
# Rattus norvegicus [5] = organism: Rattus norvegicus; test: The mean responses per minute during the 2.5 min extinction session in the stimulus-generation studies was calculated at dose 1.2 mg / kg; format: functional; how it was run: as §2
# Rattus norvegicus [6] = organism: Rattus norvegicus; test: The number of animals responding per number of animals receiving the drug (4/4)in the stimulus-generation studies, was calculated at dose 0.7 mg / kg; format: functional
# How it was run: (§3)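 Male Sprague-Dawley rats were trained to discriminate 0.2 mg/kg ip training drug from saline (two levers, VI 15-s, milk reward). Test doses were given ip 15 min pre-session in random order to groups of 3–6. In the 2.5-min extinction session, rats making fewer than five total responses were counted as disrupted. N is animals responding over animals dosed.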
# Rattus norvegicus [7] = organism: Rattus norvegicus; test: The number of animals responding per number of animals receiving the drug (4/4)in the stimulus-generation studies, was calculated at dose 2.0 mg / kg; format: functional; how it was run: as §3
# [8] = target: T1, Serotonin 2 (5-HT2) receptor; test: Affinity towards [3H]- ketanserin-labeled 5-hydroxytryptamine 2 receptor sites in rat cortical homogenates
# How it was run: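 Label was 0.4 nM [3H]ketanserin, with 11 competitor concentrations run in triplicate and nonspecific binding defined by 1 μM cinanserin. Bound ligand was filtered onto glass fibre and counted by scintillation. IC50 came from nonlinear regression; Ki = IC50/(1+[D]/KD).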
# Rattus norvegicus [9] = organism: Rattus norvegicus; test: The mean responses per minute during the 2.5 min extinction session in the stimulus-generation studies was calculated at dose 2.2 mg / kg; format: functional; how it was run: as §2
# Rattus norvegicus [10] = organism: Rattus norvegicus; test: The number of responses made on the (R)(-)-DOB appropriate level, generation studies was calculated at dose 2.2 mg / kg; format: functional; how it was run: as §1
# Rattus norvegicus [11] = organism: Rattus norvegicus; test: The number of responses made on the (R)(-)-DOB appropriate level, generation studies was calculated at dose 2.0 mg / kg; format: functional; how it was run: as §1
# Rattus norvegicus [12] = organism: Rattus norvegicus; test: The number of responses made on the (R)(-)-DOB appropriate level, generation studies was calculated at dose 0.7 mg / kg; format: functional; how it was run: as §1
# Rattus norvegicus [13] = organism: Rattus norvegicus; test: The number of animals responding per number of animals receiving the drug(3/4) in the stimulus-generation studies, was calculated at dose 2.2 mg / kg; format: functional; how it was run: as §3
# Rattus norvegicus [14] = organism: Rattus norvegicus; test: The number of animals responding per number of animals receiving the drug (3/3)in the stimulus-generation studies, was calculated at dose 1.2 mg / kg; format: functional; how it was run: as §3
# Rattus norvegicus [15] = organism: Rattus norvegicus; test: The compound was tested for effective dose ( ED 50) against stimulus generation with rats trained to discriminate (R) (-)-DOB from saline; format: functional
# How it was run: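 Male Sprague-Dawley rats (n = 6) on a two-lever operant task for sweetened milk, VI 15-s schedule. Trained to discriminate 0.2 mg/kg ip training drug from 1.0 mL/kg 0.9% saline, 15 min pre-session. Test doses were given ip in random order to groups of 3–6, with 15-min pretreatment and a 2.5-min extinction session. ED50 was calculated from dose-response data.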
# Rattus norvegicus [16] = test: The number of animals responding per number of animals receiving the drug (3/3)in the stimulus-generation studies was calculated at dose 1.0 mg/kg; format: functional; how it was run: as §3
# Rattus norvegicus [17] = test: The number of responses made on the (R)(-)-DOB appropriate lever, generation studies was calculated at dose 1.4 mg/kg; NR means not responding; format: functional, organism-based; design: dose 1.4 mg/kg; how it was run: as §1
# Rattus norvegicus [18] = test: The number of responses made on the (R)(-)-DOB appropriate lever, generation studies was calculated at dose 1.0 mg/kg; format: functional; how it was run: as §1
# Rattus norvegicus [19] = test: The number of responses made on the (R)(-)-DOB appropriate lever, generation studies was calculated at dose 0.6 mg/kg; format: functional; how it was run: as §1
# Rattus norvegicus [20] = test: The mean responses per minute during the 2.5 min extinction session in the stimulus-generation studies was calculated at dose 1.0 mg/kg; format: functional; how it was run: as §2
# Rattus norvegicus [21] = test: The number of responses made on the (R)(-)-DOB appropriate lever, generation studies was calculated at dose 1.5 mg/kg; NR means not responding; format: functional, organism-based; design: dose 1.5 mg/kg; how it was run: as §1
# Rattus norvegicus [22] = test: The mean responses per minute during the 2.5 min extinction session in the stimulus-generation studies was calculated at dose 0.6 mg/kg; format: functional; how it was run: as §2
# Rattus norvegicus [23] = test: The mean responses per minute during the 2.5 min extinction session in the stimulus-generation studies was calculated at dose 1.3 mg/kg; format: functional; how it was run: as §2
# Rattus norvegicus [24] = test: The number of animals responding per number of animals receiving the drug (2/6)in the stimulus-generation studies was calculated at dose 1.5 mg/kg; format: functional; how it was run: as §3
# Rattus norvegicus [25] = test: The number of animals responding per number of animals receiving the drug (3/3) in the stimulus-generation studies was calculated at dose 0.3 mg/kg; format: functional; how it was run: as §3
# Rattus norvegicus [26] = test: The number of animals responding per number of animals receiving the drug(2/6) in the stimulus-generation studies was calculated at dose 1.4 mg/kg; format: functional; how it was run: as §3
# Rattus norvegicus [27] = test: The number of animals responding per number of animals receiving the drug (5/5)in the stimulus-generation studies was calculated at dose 1.3 mg/kg; format: functional; how it was run: as §3
# Rattus norvegicus [28] = test: The number of responses made on the (R)(-)-DOB appropriate lever, generation studies was calculated at dose 1.3 mg/kg; format: functional; how it was run: as §1
# Rattus norvegicus [29] = test: The mean responses per minute during the 2.5 min extinction session in the stimulus-generation studies was calculated at dose 0.3 mg/kg; format: functional; how it was run: as §2
# Rattus norvegicus [30] = test: The mean responses per minute during the 2.5 min extinction session in the stimulus-generation studies was calculated at dose 1.2 mg/kg; format: functional; how it was run: as §2
# Rattus norvegicus [31] = test: The number of animals responding per number of animals receiving the drug (4/4)in the stimulus-generation studies was calculated at dose 0.6 mg/kg; format: functional; how it was run: as §3
# Rattus norvegicus [32] = test: The number of responses made on the (R)(-)-DOB appropriate lever, generation studies was calculated at dose 1.2 mg/kg; format: functional; how it was run: as §1
# Rattus norvegicus [33] = test: The number of responses made on the (R)(-)-DOB appropriate lever, generation studies was calculated at dose 0.3 mg/kg; format: functional; how it was run: as §1
# Rattus norvegicus [34] = test: The number of animals responding per number of animals receiving the drug(3/4) in the stimulus-generation studies was calculated at dose 1.2 mg/kg; format: functional; how it was run: as §3
smiles,measurement,setting,value
COc1cc(CC(C)[N+](C)(C)C)c(OC)cc1Br.[I-] (stereo unspecified),Responding,Rattus norvegicus [1],9%
same,Response rate,Rattus norvegicus [2],7.3
same,Ki,[3],8.25 µM
same,Response rate,Rattus norvegicus [4],16.2
same,Response rate,Rattus norvegicus [5],11.9
same,No. of animals responding/animals receiving drug,Rattus norvegicus [6],4
same,No. of animals responding/animals receiving drug,Rattus norvegicus [7],4
same,Ki,[8],> 25 µM
same,Response rate,Rattus norvegicus [9],3.7
same,Responding,Rattus norvegicus [10],3%
same,Responding,Rattus norvegicus [11],38%
same,Responding,Rattus norvegicus [12],3%
same,No. of animals responding/animals receiving drug,Rattus norvegicus [13],3
same,No. of animals responding/animals receiving drug,Rattus norvegicus [14],3
CNC(C)Cc1cc(OC)c(Br)cc1OC (stereo unspecified),ED50,Rattus norvegicus [15],0.82 mg/kg
same,No. of animals responding/animals receiving drug,Rattus norvegicus [16],3
same,Responding,Rattus norvegicus [17],inactive
same,Responding,Rattus norvegicus [18],50%
same,Responding,Rattus norvegicus [19],28%
same,Ki,[3],0.0077 µM
same,Response rate,Rattus norvegicus [20],12
same,Responding,Rattus norvegicus [21],inactive
same,Response rate,Rattus norvegicus [22],13.6
same,Response rate,Rattus norvegicus [23],8
same,No. of animals responding/animals receiving drug,Rattus norvegicus [24],2
same,No. of animals responding/animals receiving drug,Rattus norvegicus [25],3
same,No. of animals responding/animals receiving drug,Rattus norvegicus [26],2
same,No. of animals responding/animals receiving drug,Rattus norvegicus [27],5
same,Responding,Rattus norvegicus [28],82%
same,Ki,[8],0.079 µM
same,Response rate,Rattus norvegicus [29],11.6
same,Response rate,Rattus norvegicus [30],13.3
same,No. of animals responding/animals receiving drug,Rattus norvegicus [31],4
same,Responding,Rattus norvegicus [32],70%
same,Responding,Rattus norvegicus [33],12%
same,No. of animals responding/animals receiving drug,Rattus norvegicus [34],3
